Data taken from ChEMBL document CHEMBL4406821, “Novel dual inhibitors targeting CDK4 and VEGFR2 synergistically suppressed cancer progression and angiogenesis” (Eur J Med Chem, 2019).
Activity calls are given as the source filed them. The rule behind the calls is not given here.

What was measured:
[1] = biological target: Serine/threonine-protein kinase PLK1 (Homo sapiens) (UniProt P53350); experiment: Inhibition of recombinant human full length PLK1 at 1 uM using casein as substrate incubated for 40 mins in presence of [gamma-33P]-ATP by scintillation counting method relative to control
Chain of Serine/threonine-protein kinase PLK1 (Homo sapiens) (P53350 whole entry): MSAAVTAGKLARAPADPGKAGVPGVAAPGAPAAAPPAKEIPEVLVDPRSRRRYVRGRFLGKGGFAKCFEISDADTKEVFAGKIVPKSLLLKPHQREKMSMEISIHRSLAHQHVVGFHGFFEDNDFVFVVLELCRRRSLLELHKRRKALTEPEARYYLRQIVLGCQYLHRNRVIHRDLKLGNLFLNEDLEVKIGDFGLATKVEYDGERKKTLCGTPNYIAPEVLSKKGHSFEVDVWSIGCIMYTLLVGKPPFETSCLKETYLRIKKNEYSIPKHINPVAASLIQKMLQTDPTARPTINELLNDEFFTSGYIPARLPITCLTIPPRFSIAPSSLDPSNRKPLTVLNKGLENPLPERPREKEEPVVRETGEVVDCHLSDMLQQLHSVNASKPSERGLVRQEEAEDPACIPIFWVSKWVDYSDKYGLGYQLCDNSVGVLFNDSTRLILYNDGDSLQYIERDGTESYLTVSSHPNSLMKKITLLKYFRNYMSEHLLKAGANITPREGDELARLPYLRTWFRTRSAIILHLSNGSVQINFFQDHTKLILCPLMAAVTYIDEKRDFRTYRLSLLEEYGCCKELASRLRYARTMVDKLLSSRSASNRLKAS

[2] = biological target: cAMP-dependent protein kinase catalytic subunit PRKX (Homo sapiens) (UniProt P51817); experiment: Inhibition of recombinant human full length PrKX at 1 uM using RRRLSFAEPG as substrate incubated for 40 mins in presence of [gamma-33P]-ATP by scintillation counting method relative to control
Chain of cAMP-dependent protein kinase catalytic subunit PRKX (Homo sapiens) (P51817 whole entry): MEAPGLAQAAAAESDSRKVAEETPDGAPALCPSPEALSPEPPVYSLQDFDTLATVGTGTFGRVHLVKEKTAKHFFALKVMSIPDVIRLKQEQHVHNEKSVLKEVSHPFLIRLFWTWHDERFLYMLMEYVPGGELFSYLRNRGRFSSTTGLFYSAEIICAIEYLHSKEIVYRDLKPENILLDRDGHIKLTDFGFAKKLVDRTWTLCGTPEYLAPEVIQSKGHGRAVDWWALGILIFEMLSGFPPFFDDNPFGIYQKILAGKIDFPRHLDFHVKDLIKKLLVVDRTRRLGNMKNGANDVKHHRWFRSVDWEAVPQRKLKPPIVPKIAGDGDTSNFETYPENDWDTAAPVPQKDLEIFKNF

[3] = biological target: Insulin-like growth factor 1 receptor (Homo sapiens) (UniProt P08069); experiment: Inhibition of recombinant human IGF1R (959 to end residues) at 1 uM using KKKSPGEYVNIEFG as substrate incubated for 40 mins in presence of [gamma-33P]-ATP by scintillation counting method relative to control
[4] = biological target: Serine/threonine-protein kinase PAK 1 (Homo sapiens) (UniProt Q13153); experiment: Inhibition of recombinant human PAK1 (150 to end residues) at 1 uM using RRRLSFAEPG as substrate incubated for 40 mins in presence of [gamma-33P]-ATP by scintillation counting method relative to control
Chain of Serine/threonine-protein kinase PAK 1 (Homo sapiens) (Q13153 whole entry): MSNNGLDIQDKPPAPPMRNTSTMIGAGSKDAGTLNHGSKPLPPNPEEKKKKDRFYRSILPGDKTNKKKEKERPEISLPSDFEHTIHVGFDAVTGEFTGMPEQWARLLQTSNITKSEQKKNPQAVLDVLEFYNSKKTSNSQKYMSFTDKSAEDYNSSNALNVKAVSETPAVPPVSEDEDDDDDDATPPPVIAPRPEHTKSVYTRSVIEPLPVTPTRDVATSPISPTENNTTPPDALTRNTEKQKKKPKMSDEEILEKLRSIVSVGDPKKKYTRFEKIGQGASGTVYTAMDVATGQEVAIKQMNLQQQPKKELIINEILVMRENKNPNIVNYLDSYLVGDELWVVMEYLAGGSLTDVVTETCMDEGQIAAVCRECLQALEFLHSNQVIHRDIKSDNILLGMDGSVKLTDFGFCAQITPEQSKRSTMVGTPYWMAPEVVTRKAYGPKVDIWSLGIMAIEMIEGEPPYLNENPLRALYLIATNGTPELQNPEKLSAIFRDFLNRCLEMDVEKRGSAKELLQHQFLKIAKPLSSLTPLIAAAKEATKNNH

[5] = tested on: Platelet-derived growth factor receptor alpha (Homo sapiens), P16234 [D842V]; experiment: Inhibition of recombinant human PDGFRalpha D842V mutant (550 to end residues) at 1 uM using GGMEDIYFEFMGGKKK as substrate incubated for 40 mins in presence of [gamma-33P]-ATP by scintillation counting method relative to control
Chain of Platelet-derived growth factor receptor alpha (Homo sapiens), P16234 [D842V] (P16234 whole entry D842V): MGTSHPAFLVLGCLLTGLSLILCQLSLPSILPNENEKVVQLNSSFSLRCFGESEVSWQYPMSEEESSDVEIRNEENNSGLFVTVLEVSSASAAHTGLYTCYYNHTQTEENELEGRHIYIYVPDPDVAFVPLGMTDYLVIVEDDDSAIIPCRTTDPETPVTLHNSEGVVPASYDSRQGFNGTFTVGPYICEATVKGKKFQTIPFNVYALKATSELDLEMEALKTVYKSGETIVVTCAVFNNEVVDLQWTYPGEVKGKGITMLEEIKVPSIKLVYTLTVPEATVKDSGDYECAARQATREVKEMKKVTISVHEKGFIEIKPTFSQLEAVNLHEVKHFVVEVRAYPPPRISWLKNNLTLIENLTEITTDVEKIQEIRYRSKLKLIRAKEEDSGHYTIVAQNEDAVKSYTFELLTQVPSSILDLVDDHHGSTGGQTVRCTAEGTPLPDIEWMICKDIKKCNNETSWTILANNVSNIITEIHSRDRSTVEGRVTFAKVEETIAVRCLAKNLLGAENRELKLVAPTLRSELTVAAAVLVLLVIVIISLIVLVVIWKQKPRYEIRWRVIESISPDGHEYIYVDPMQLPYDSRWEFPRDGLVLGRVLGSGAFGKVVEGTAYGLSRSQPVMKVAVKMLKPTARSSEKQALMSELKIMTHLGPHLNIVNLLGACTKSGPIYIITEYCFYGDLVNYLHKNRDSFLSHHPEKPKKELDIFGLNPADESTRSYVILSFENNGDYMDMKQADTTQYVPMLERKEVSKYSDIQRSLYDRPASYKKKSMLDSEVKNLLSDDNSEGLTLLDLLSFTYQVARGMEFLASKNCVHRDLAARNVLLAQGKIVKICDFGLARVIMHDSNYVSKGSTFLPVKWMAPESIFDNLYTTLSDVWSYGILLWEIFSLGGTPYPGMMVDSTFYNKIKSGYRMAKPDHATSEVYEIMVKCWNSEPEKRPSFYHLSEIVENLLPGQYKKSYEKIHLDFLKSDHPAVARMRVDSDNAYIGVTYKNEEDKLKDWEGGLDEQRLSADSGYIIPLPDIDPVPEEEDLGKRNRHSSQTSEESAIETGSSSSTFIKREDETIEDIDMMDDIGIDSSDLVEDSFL
Outline: (§1)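 Tested at a single 1 uM in an outsourced commercial kinase-profiling panel, read as percent inhibition. Each value is the mean of two independent experiments.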

[6] = biological target: Tyrosine-protein kinase receptor TYRO3 (Homo sapiens) (UniProt Q06418); experiment: Inhibition of recombinant human RSE (451 to end residues) at 1 uM using KVEKIGEGTYGVVYK as substrate incubated for 40 mins in presence of [gamma-33P]-ATP by scintillation counting method relative to control
HeLa [7] = experiment: Induction of apoptosis in human HeLa cells assessed as increase in early apoptotic cells at 20 to 40 nM incubated for 48 hrs by annexin V FITC and propidium iodide staining based flow cytometry; format: functional, cell-based
Outline: (§2)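 Cells were treated for 48 h, stained with FITC Annexin V and PI, and analyzed by flow cytometry to count early and late apoptotic cells.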

[8] = biological target: Serine/threonine-protein kinase A-Raf (Homo sapiens) (UniProt P10398); experiment: Inhibition of recombinant human A-Raf (273 to end residues) at 1 uM using myelin as substrate incubated for 40 mins in presence of [gamma-33P]-ATP by scintillation counting method relative to control
Chain of Serine/threonine-protein kinase A-Raf (Homo sapiens) (P10398 whole entry): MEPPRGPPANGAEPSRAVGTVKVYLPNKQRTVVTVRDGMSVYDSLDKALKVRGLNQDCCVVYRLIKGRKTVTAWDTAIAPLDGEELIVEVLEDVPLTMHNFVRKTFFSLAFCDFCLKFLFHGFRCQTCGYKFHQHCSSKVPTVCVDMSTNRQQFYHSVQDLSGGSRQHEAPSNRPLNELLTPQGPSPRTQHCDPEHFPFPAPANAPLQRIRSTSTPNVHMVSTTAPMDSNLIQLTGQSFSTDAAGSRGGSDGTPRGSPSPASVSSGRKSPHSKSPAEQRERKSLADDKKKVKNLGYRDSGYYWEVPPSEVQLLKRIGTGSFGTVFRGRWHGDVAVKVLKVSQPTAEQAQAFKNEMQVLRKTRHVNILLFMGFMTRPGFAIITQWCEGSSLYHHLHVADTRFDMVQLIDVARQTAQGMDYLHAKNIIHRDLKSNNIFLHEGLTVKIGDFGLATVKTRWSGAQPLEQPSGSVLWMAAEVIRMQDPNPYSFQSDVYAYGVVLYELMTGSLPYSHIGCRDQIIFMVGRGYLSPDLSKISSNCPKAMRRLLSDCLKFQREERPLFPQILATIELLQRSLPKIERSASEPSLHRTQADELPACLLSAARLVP
Outline: (§3)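 Kinase panel profiling at 1 μM performed by Eurofins KinaseProfiler; percent inhibition reported as mean of two independent experiments.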

[9] = biological target: Phosphatidylinositol 4-phosphate 3-kinase C2 domain-containing subunit alpha (Homo sapiens) (UniProt O00443); experiment: Inhibition of recombinant human PI3KC2alpha (299 to end residues) at 1 uM using phosphatidylinositol as substrate incubated for 40 mins in presence of [gamma-33P]-ATP by scintillation counting method relative to control; outline: as §1
Chain of Phosphatidylinositol 4-phosphate 3-kinase C2 domain-containing subunit alpha (Homo sapiens) (O00443 whole entry, the tested form may be a part): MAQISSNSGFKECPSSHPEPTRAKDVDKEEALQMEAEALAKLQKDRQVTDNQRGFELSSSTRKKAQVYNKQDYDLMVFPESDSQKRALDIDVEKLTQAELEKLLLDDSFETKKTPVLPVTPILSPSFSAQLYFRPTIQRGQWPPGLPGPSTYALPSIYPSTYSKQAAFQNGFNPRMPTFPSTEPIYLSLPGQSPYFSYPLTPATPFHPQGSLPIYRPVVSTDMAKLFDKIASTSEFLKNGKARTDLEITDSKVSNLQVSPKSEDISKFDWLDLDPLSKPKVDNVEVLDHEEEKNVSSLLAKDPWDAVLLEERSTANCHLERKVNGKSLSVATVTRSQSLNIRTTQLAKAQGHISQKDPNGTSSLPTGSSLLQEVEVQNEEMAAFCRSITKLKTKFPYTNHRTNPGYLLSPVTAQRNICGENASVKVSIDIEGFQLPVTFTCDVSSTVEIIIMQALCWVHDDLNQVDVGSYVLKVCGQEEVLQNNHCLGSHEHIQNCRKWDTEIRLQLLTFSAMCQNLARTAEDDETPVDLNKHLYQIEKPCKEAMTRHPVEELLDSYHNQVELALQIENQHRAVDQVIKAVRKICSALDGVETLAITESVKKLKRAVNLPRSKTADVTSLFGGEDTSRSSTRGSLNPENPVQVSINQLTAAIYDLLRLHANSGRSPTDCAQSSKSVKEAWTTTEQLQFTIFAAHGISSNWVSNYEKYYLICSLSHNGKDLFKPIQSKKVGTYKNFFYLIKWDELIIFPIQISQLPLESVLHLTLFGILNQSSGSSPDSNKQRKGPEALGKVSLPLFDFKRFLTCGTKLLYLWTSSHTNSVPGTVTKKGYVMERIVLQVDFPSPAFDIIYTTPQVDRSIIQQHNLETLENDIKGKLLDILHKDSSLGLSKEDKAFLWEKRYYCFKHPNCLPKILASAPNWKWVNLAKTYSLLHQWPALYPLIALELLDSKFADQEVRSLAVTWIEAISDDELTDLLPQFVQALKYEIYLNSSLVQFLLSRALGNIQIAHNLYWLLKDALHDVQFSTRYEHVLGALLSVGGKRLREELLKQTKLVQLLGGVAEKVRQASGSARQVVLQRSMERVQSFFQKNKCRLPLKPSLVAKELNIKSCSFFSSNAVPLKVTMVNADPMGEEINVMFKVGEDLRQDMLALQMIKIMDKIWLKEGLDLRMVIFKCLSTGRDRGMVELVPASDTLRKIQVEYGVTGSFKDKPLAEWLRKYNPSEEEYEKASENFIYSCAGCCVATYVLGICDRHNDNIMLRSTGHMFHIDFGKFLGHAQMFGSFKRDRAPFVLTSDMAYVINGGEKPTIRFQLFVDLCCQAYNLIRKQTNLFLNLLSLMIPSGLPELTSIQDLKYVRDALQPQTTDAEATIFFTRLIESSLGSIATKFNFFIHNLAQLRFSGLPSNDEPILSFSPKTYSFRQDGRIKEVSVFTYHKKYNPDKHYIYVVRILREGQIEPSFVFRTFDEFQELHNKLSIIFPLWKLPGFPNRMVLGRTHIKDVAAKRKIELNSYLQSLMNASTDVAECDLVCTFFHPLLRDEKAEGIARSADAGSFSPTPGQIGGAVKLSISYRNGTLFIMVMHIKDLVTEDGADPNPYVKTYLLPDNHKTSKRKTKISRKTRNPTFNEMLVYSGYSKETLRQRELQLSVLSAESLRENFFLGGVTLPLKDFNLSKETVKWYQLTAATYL

HeLa [10] = experiment: Induction of cell cycle arrest in human HeLa cells assessed as decrease in accumulation in S phase at 40 to 80 nM incubated for 36 hrs by propidium iodide staining based flow cytometry; format: functional
Outline: (§4)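 Cells were treated with graded concentrations for 36 h, then fixed overnight in 70% ice-cold ethanol at 4°C and resuspended in PBS. Staining used 50 µg/ml PI plus 5 µg/ml RNase at 37°C for 30 min. DNA content was analysed by FACS to give G0/G1, S and G2/M fractions.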

[11] = biological target: Ribosomal protein S6 kinase beta-1 (Homo sapiens) (UniProt P23443); experiment: Inhibition of recombinant human p70S6K (1 to 421 residues) at 1 uM using KKRNRTLTV as substrate incubated for 40 mins in presence of [gamma-33P]-ATP by scintillation counting method relative to control
HeLa [12] = experiment: Induction of cell cycle arrest in human HeLa cells assessed as accumulation in G2/M phase at 40 to 80 nM incubated for 36 hrs by propidium iodide staining based flow cytometry; format: functional; outline: as §4
[13] = Toxicity in NOD/SCID BALB/c mouse xenografted with human SiHa cells assessed as effect on blood parameter by measuring PCT at 40 mg/kg, po administered once two days for 4 times by hematology analyzer; format: organism-based; settings: in vivo
[14] = biological target: [Pyruvate dehydrogenase (acetyl-transferring)] kinase isozyme 2, mitochondrial (Homo sapiens) (UniProt Q15119); experiment: Inhibition of recombinant human PDHK2 at 1 uM incubated for 40 mins in presence of [gamma-33P]-ATP by scintillation counting method relative to control; outline: as §1
[15] = biological target: Death-associated protein kinase 1 (Homo sapiens) (UniProt P53355); experiment: Inhibition of recombinant human DAPK1 (1 to 296 residues) at 1 uM using KKLNRTLSFAEPG as substrate incubated for 40 mins in presence of [gamma-33P]-ATP by scintillation counting method relative to control; outline: as §1
[16] = biological target: Dual specificity mitogen-activated protein kinase kinase 2 (Homo sapiens) (UniProt P36507); experiment: Inhibition of recombinant human full length MEK2 at 1 uM using MBP as substrate incubated for 40 mins in presence of [gamma-33P]-ATP by scintillation counting method relative to control
SiHa [17] = experiment: Antitumor activity against human SiHa cells xenografted in orally dosed NOD/SCID BALB/c mouse assessed as reduction in Ki67 expression measured after 21 days by hematoxylin and eosin staining based immunohistochemistry; format: functional, organism-based
Outline: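 Female NOD/SCID Balb/c mice, 6–8 weeks old, received 2×10^6 SiHa cells subcutaneously in the right flank. Once tumors reached 100 mm³, mice were randomized, 5 per group, and gavaged once daily for 21 days. Formalin-fixed, paraffin-embedded tumor sections were stained with Ki67 or CD31 antibody (1:100, 4 °C overnight), then biotin secondary and ABC-peroxidase/DAB, with hematoxylin counterstain.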

[18] = tested on: Epidermal growth factor receptor (Homo sapiens), P00533 [L858R]; experiment: Inhibition of recombinant human EGFR L858R mutant (696 to end residues) at 1 uM using poly(Glu, Tyr) 4:1 as substrate incubated for 40 mins in presence of [gamma-33P]-ATP by scintillation counting method relative to control; outline: as §3
HeLa [19] = experiment: Induction of apoptosis in human HeLa cells at 40 nM incubated for 48 hrs by annexin V FITC and propidium iodide staining based flow cytometry; format: functional, cell-based; outline: as §2
SiHa [20] = experiment: Antiproliferative activity against human SiHa cells assessed as reduction in cell viability at 80 nM incubated for 48 hrs by EdU staining based laser scanning confocal microscopy; format: functional
Outline: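 Cells, 5×10^4, were seeded in 24-well plates and treated for 48 h. They were then labeled using an EdU Apollo 488 imaging kit with Hoechst 33342 nuclear stain and imaged by laser scanning confocal microscopy. Percent EdU-positive cells = EdU-positive/Hoechst-stained × 100%.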

HeLa [21] = experiment: Inhibition of colony formation in human HeLa cells at 80 nM incubated for 5 days by crystal violet staining based light microscopy; format: functional, cell-based
Outline: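 4 × 10^3 cells per well were cultured with graded concentrations for 5 days. Cells were then fixed with 20% methanol, stained with 0.5% crystal violet and photographed by light microscopy.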

## Cc1ccc(NC(=O)C2(C(=O)Nc3ccc(Nc4ncc(F)c(-c5cc(F)c6nc(C)n(C(C)C)c6c5)n4)cc3)CC2)cc1
[1]
  inhibition: 23%
[2]
  inhibition: 43%
[3]
  inhibition: 11%
[4]
  inhibition: 52%
[5]
  inhibition: 48%
[6]
  inhibition: 66%
HeLa [7]
  Activity: Active
[8]
  inhibition: 19%
[9]
  inhibition: 0%
HeLa [10]
  Activity: Active
[11]
  inhibition: 63%
HeLa [12]
  Activity: Active
[13]
  Activity: Non-Toxic
[14]
  inhibition: 0%
[15]
  inhibition: 0%
[16]
  inhibition: 14%
SiHa [17]
  inhibition: Dose-dependent effect
[18]
  inhibition: 35%

## COc1cc2nccc(Oc3ccc(NC(=O)C4(C(=O)Nc5ccc(F)cc5)CC4)cc3)c2cc1OC [CABOZANTINIB]
HeLa [19]
  Activity: Active
SiHa [20]
  inhibition: Active
HeLa [21]
  inhibition: Active
